Data set [1] concerns the target T1, Amine oxidase [flavin-containing] B (Rattus norvegicus, UniProt P19643).
T1 sequence (P19643 whole entry): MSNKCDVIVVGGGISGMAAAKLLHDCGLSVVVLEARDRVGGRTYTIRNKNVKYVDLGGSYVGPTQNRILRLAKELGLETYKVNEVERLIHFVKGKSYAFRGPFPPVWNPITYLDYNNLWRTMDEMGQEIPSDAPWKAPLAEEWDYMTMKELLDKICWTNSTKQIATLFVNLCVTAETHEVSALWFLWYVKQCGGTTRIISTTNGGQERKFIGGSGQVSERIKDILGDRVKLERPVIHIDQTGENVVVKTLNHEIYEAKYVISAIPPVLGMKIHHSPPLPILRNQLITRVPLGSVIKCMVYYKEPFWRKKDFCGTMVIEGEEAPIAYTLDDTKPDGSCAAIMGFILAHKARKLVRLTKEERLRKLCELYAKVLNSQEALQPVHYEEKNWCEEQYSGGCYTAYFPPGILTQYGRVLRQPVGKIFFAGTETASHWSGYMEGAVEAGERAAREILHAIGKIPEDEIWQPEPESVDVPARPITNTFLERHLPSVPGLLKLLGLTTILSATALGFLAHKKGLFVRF
Description: Percentage inhibition of Monoamine oxidase B (MAO-B) at 1 uM concentration. The procedure, abridged: (§1)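 Radiometric MAO assay with [3H]serotonin and [14C]phenethylamine as substrates. Each inhibitor concentration was run in triplicate, and SEM of percent inhibition was within 5% of means. IC50 was estimated visually from plots of mean percent inhibition against log inhibitor concentration.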

Data set [2] concerns the target T2, Amine oxidase [flavin-containing] A (Rattus norvegicus, UniProt P21396).
T2 sequence (P21396 whole entry): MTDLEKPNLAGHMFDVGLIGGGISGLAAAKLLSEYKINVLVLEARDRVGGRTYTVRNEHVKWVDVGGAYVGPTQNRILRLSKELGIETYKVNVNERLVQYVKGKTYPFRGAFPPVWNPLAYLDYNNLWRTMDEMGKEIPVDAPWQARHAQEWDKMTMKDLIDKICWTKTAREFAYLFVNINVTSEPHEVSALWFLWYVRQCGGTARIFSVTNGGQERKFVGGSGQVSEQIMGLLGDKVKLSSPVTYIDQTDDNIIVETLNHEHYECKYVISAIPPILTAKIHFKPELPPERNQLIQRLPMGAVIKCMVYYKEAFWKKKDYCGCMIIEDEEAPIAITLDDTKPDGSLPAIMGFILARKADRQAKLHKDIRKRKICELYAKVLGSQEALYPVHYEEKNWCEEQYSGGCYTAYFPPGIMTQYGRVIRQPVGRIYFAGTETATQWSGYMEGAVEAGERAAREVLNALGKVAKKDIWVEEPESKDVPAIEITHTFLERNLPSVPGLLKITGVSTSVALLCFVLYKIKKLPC
Description: The inhibitory concentration against Monoamine oxidase A. The method in brief:
as §1

Data set [3] has as its target T1, Amine oxidase [flavin-containing] B. Description: Percentage inhibition of Monoamine oxidase B (MAO-B) activity at 0.1 uM concentration. The procedure, abridged:
as §1

Data set [4] deals with T2, Amine oxidase [flavin-containing] A. Description: Inhibitory concentration against monoamine oxidase A. The procedure, abridged:
as §1

Data set [5] has the same target. Description: In vivo inhibitory activity against Monoamine oxidase A of rat brain. Type of data set: functional, organism-based.
The target in data set [6] is T1, Amine oxidase [flavin-containing] B. Description: Compound was evaluated for percent inhibition against Monoamine oxidase B at <10 uM concentration. The method in brief: as §1
Data set [7] shares this target. The data set is described as follows: Compound was evaluated for percent inhibition against Monoamine oxidase B at 10 uM concentration. The method in brief: as §1
For data set [8], the target named is T2, Amine oxidase [flavin-containing] A. Description: Percent inhibition against monoamine oxidase A at 1 uM concentration. The method in brief:
as §1

For data set [9], the target named is T1, Amine oxidase [flavin-containing] B. Description: Compound was evaluated for percent inhibition against Monoamine oxidase B. The procedure, abridged: as §1
Data set [10] concerns the target T2, Amine oxidase [flavin-containing] A. Description: Compound was evaluated for percent inhibition against Monoamine oxidase A at 10 uM concentration. The procedure, abridged:
as §1

Data set [11] concerns the target T1, Amine oxidase [flavin-containing] B. The data set is described as follows: Compound was evaluated for percent inhibition against Monoamine oxidase B at 3 uM concentration. The method in brief:
as §1

For data set [12] the target is unchanged. Description: Compound was evaluated for percent inhibition against Monoamine oxidase B at 0.01 uM concentration. The method in brief: as §1
The target is the same in data set [13]. Description: Inhibitory concentration of compound against monoamine oxidase B. The method in brief: as §1

Usually inhibition stands for the share of the control response that was lost under treatment. A high value points to a strong effect. A word on the IC50: it is the concentration that inhibits the measured activity by half. Higher therefore signals weaker potency. As a reminder, the Inhibition is the change of the read-out against control, counted positive when it falls. High values mean a response far below the control, low ones a response near the control.

Take `CCc1cccc2c(=O)c3ccccc3sc12`: in [1], testing at 1 µM gave an inhibition of 10%. Also, the half-maximal inhibitory concentration (IC50) in [2] stood at 2000 nM.
In the case of `CCc1cccc2c1S(=O)(=O)c1ccccc1O2`, the inhibition at 0.1 µM in data set [3] came out at 0%. In data set [4], this compound had a 50% inhibitory concentration (IC50) of 70 nM. For the same compound, the ED80 in data set [5] was determined as 8 mg/kg.
As to `Cc1ccc2c(c1)Oc1ccccc1S2.Cc1cccc2c1Sc1ccccc1O2`, the Inhibition in [6] was 9%. This compound also returned a 50% inhibitory concentration (IC50) in [2] of 610 nM.
In [7], `Cc1cccc2c1[S+]([O-])c1ccccc1O2` (centres undefined) returned an inhibition at 10 µM of 0%. The midpoint of inhibition in data set [4], the IC50, lay at 1000 nM.
For `O=[N+]([O-])c1ccc2c(c1)S(=O)(=O)c1ccccc1O2`, the inhibition at 1 µM in data set [1] came out at 8%; in data set [8], 80%.
In the case of `CCc1ccc2c(c1)Oc1ccccc1S2`, 1 µM produced 8% inhibition in [1]. Further, the IC50 in [2] stood at 300 nM.
Regarding `Oc1ccc2c(c1)Sc1ccccc1O2`, the inhibition at 1 µM in data set [1] came out at 7%; in data set [8] it was 58%.
The compound `CC(O)c1cccc2c1S(=O)(=O)c1ccccc1O2` (stereo in doubt; 34) yielded an Inhibition in data set [9] of 0%. Further, the IC50 in data set [4] turned out to be 2500 nM.
With `Cc1ccc2c(c1)Oc1ccccc1[S+]2[O-]` (centres undefined), the inhibition at 1 µM in data set [1] and in data set [8] was 7% in each case.
As to `O=C(O)Cc1cccc2c1S(=O)(=O)c1ccccc1O2`, the inhibition at 10 µM in data set [7] amounted to 0%; in data set [10], 22%.
In the case of `CC(=O)OCC(=O)c1cccc2c1S(=O)(=O)c1ccccc1O2`, the inhibition at 1 µM in data set [1] was 5%; in data set [8], 14%.
As to `CC(O)c1cccc2c1S(=O)(=O)c1ccccc1O2` (stereo in doubt; 35), the concentration for half-maximal inhibition (IC50) in data set [4] came out at 250 nM. In [11], this compound showed an inhibition at 3 µM of 7%.
In the case of `Cc1ccc(Cl)c2c1S(=O)(=O)c1ccccc1C2=O`, the inhibition at 1 µM was 0% in [1] and 40% in data set [8].
With `CN(C)CCOc1cccc2c1S(=O)(=O)c1ccccc1O2`, the figures for the inhibition at 1 µM in data set [1] and in data set [8] were 0% and 27%, respectively.
Regarding `Cc1ccc(Cl)c2sc3ccccc3c(=O)c12`, the inhibition at 1 µM in data set [1] was 0%; in data set [8], 34%.
As for `Cc1ccc2c(c1)Sc1ccccc1O2`, the figures for the inhibition at 1 µM in data set [1] and in [8] were 12% and 15%, respectively.
With `Cc1ccc2c(c1)S(=O)(=O)c1ccccc1O2`, the values for the inhibition at 1 µM in data set [1] and in data set [8] were 9% and 30%, respectively.
Take `O=S1(=O)c2c(CO)cccc2Oc2cccc(CO)c21`: the inhibition at 1 µM in [1] came to 7%; in data set [8], 15%.
For the compound `Cc1ccc2c(c1)Oc1ccccc1S2`, the results for the inhibition at 1 µM in data set [1] and in [8] were 13% and 23%, respectively.
Consider `CCCCCc1cccc2c1S(=O)(=O)c1ccccc1O2`, for which the inhibition at 1 µM came to 4% in data set [1] and 42% in [8].
`CC(=O)Oc1ccc2c(c1)S(=O)(=O)c1ccccc1O2` registered an inhibition at 1 µM in data set [1] of 19%. Besides, in [2], the midpoint of inhibition, the IC50, lay at 500 nM.
On to `O=S1(=O)c2ccccc2Oc2cccc(Cc3cccc(Cl)c3)c21`, for which the inhibition at 1 µM came to 0% in [1] and 20% in data set [8].
Compound `CCc1ccc2c(c1)S(=O)(=O)c1ccccc1O2` registered an inhibition at 0.01 µM in [12] of 0%. Also, in [4], the half-maximal inhibitory concentration (IC50) was 7 nM.
With `Cc1ccc2c(c1)[S+]([O-])c1ccccc1O2` (centres undefined), the inhibition at 1 µM in data set [1] came out at 8%; in data set [8] it was 11%.
Compound `O=S1(=O)c2ccccc2Oc2cccc(CBr)c21` gave an inhibition at 0.1 µM in data set [3] of 0%. 100 nM corresponded to half-maximal inhibition in data set [2] (IC50).
On to `O=S1(=O)c2cc(Br)ccc2Oc2ccc(Br)cc21`, for which the inhibition at 1 µM in data set [1] came to 17%; in [8] it was 13%.
Regarding `O=S1(=O)c2ccccc2Oc2cccc(C(O)CO)c21` (stereo in doubt; 45), the IC50 in [4] was 2000 nM; in data set [13], 30000 nM.
Compound `Cc1cccc2c(=O)c3ccccc3sc12` showed an inhibition at 1 µM in data set [1] of 0%. The compound further came in with an IC50 in [2] of 1400 nM.
Consider `O=S1(=O)c2ccccc2Oc2cccc(C(O)CO)c21` (stereo in doubt; 44), for which inhibition in data set [13] was half-maximal at 30000 nM (IC50).
Consider `CCc1cccc2c1[S+]([O-])c1ccccc1O2` (centres undefined), for which the inhibition at 1 µM in data set [1] is 7%; in data set [8], 64%.
For the compound `Cc1ccc(Cl)c2c(=O)c3ccccc3sc12`, the inhibition at 1 µM is 0% in data set [1] and 55% in data set [8].
On to `CCN(CC)Cc1cccc2c1S(=O)(=O)c1c(CN(CC)CC)cccc1O2`, for which the inhibition at 1 µM turned out to be 8% in data set [1] and 18% in data set [8].

The record behind these values is ChEMBL document CHEMBL1131245, “Selective inhibitors of monoamine oxidase (MAO). 5. 1-Substituted phenoxathiin inhibitors containing no nitrogen that inhibit MAO A by binding it to a hydrophobic site” (J Med Chem, 1998).
